Measured values taken from ChEMBL document CHEMBL1147926, “Synthetic chalcones, flavanones, and flavones as antitumoral agents: biological evaluation and structure-activity relationships” (Bioorg Med Chem, 2007).
pIC50: −log10 of the molar value.

How the values were obtained:
HT-29 [1] = assay: Cytotoxicity against human HT29 cells ATCC HTB38 in aerobic condition assessed as survival at 100 uM by sulforhodamine assay; type: functional; details: read-out: Activity
Summary of the method: (§1)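 Cells kept in RPMI with L-glutamine, penicillin/streptomycin, non-essential amino acids (1% each) and 10% FBS, 37 °C, 5% CO2, 48 h; compound added from 1 mM stock in 10% DMSO to final 100 µM, 24 h exposure. TCA fixation 1 h at 4 °C, sulforhodamine B staining, Tris pH 10.0, A540. Survival = (T/C)×100 versus solvent control; duplicates, two repetitions averaged.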

TK-10 [2] = assay: Cytotoxicity against human TK10 cells in aerobic condition assessed as survival at 100 uM by sulforhodamine assay; type: functional; details: read-out: Activity; summary of the method: as §1
MCF7 [3] = assay: Cytotoxicity against human MCF7 cells […] in aerobic condition assessed as survival at 100 uM by sulforhodamine assay; type: functional; details: read-out: Activity; summary of the method: as §1
HT-29 [4] = assay: Growth inhibition of HT29 cells by sulforhodamine assay; type: functional, cell-based; details: Homo sapiens
Summary of the method: (§2)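 Cells grown in supplemented RPMI with 10% FBS at 37 °C, 5% CO2, 48 h, then exposed to increasing compound concentrations (1 mM stocks in 10% DMSO) for 24 h. Sulforhodamine B read-out after TCA fixation at A540. IC50 is the concentration halving absorbance relative to solvent control. Duplicates, at least two repetitions, means reported.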

[5] = Growth inhibition of HK2 cells by sulforhodamine assay; type: cell-based; details: Homo sapiens, HK-2
TK-10 [6] = assay: Growth inhibition of TK10 cells by sulforhodamine assay; type: functional, cell-based; details: Homo sapiens; summary of the method: as §2
MCF7 [7] = assay: Growth inhibition of MCF7 cells by sulforhodamine assay; type: functional, cell-based; details: Homo sapiens; summary of the method: as §2

Structure (SMILES) | viability at 100 µM (HT-29 [1]) | viability at 100 µM (TK-10 [2]) | viability at 100 µM (MCF7 [3]) | pIC50 (HT-29 [4]) | pIC50 [5] | pIC50 (TK-10 [6]) | pIC50 (MCF7 [7])
O=C(/C=C/c1ccc(O)cc1)c1ccccc1O | 9% | 5% | 3% | – | – | – | –
O=c1cc(-c2ccc(Cl)cc2)oc2ccccc12 | 100% | 74% | 100% | – | – | – | –
CC(=O)Nc1ccc(/C=C/C(=O)c2ccccc2)cc1 | 3% | 5% | 24% | – | – | – | –
O=C(/C=C/c1ccc(Cl)cc1)c1ccccc1O | 25% | 3% | 41% | 4.35 | – | – | –
COc1ccc(/C=C/C(=O)c2ccccc2O)cc1 | 97% | 4% | 10% | – | 4.63 | 4.17 | –
CCCCCCOc1ccc(/C=C/C(=O)c2ccccc2O)cc1 | 97% | 62% | 76% | – | – | – | –
COc1ccc(C2CC(=O)c3ccccc3O2)cc1 (configuration not stated) | 100% | 36% | 2% | – | – | – | –
O=c1cc(-c2ccccc2Br)oc2ccccc12 | 61% | 69% | 36% | – | – | – | –
O=C(/C=C/c1ccc(OCc2ccccc2)cc1)c1ccccc1O | 59% | 64% | 56% | – | – | – | –
O=C1CC(c2ccc(OCc3ccccc3)cc2)Oc2ccccc21 (configuration not stated) | 69% | 78% | 76% | – | – | – | –
COc1ccc(C2CC(=O)c3ccccc3O2)cc1OC (configuration not stated) | 68% | 69% | 81% | – | – | – | –
CSc1ccc(/C=C/C(=O)c2ccccc2O)cc1 | 76% | 91% | 75% | – | – | – | –
CSc1ccc(C(O)CC(=O)c2ccccc2O)cc1 (configuration not stated) | 100% | 100% | 90% | – | – | – | –
CN(C)c1ccc(/C=C/C(=O)c2ccccc2O)cc1 | 65% | 76% | 87% | – | – | – | –
CC(=O)Nc1ccc(/C=C/C(=O)c2ccccc2O)cc1 | 87% | 89% | 79% | – | – | – | –
O=C(/C=C/c1ccc(Br)cc1)c1ccccc1 | 28% | 90% | 44% | – | – | – | –
O=C(/C=C/c1ccccc1Br)c1ccccc1 | 26% | 2% | 32% | – | – | – | –
CSc1ccc(/C=C/C(=O)c2ccccc2)cc1 | 46% | 0% | 47% | – | – | – | –
Nc1ccc(/C=C/C(=O)c2ccccc2O)cc1 | 98% | 91% | 43% | – | – | – | –
COc1ccc(OC)c(/C=C/C(=O)c2ccccc2O)c1 | 92% | 56% | 45% | – | – | – | –
O=C(CCc1ccc(OCc2ccccc2)cc1)c1ccccc1O | 100% | 95% | 89% | – | – | – | –
COc1cc(O)c(C(=O)/C=C/c2ccc(OC)c(OC)c2)c(OC)c1 | – | 100% | 89% | – | – | – | –
O=C(/C=C/c1ccccc1)c1ccc(OCc2ccccc2)cc1O | 99% | 72% | 74% | – | – | – | –
O=C(/C=C/c1ccc(OCc2ccccc2)cc1)c1ccc(OCc2ccccc2)cc1O | 100% | 92% | 100% | – | – | – | –
CCCCOc1ccc(/C=C/C(=O)c2ccc(OCCCC)cc2O)cc1 | 99% | 79% | 81% | – | – | – | –

Structure (SMILES) | viability at 100 µM (HT-29 [1]) | viability at 100 µM (TK-10 [2]) | viability at 100 µM (MCF7 [3]) | pIC50 (HT-29 [4]) | pIC50 [5] | pIC50 (TK-10 [6]) | pIC50 (MCF7 [7])
COc1cc(/C=C/C(=O)c2ccccc2O)ccc1OCc1ccccc1 | 100% | 90% | 97% | – | – | – | –
O=C(/C=C/c1ccc2c(c1)OCO2)c1ccccc1O | 69% | 50% | 79% | – | 4.94 | – | –
COc1ccc(/C=C/C(=O)c2ccccc2O)cc1I | 92% | 41% | 96% | – | – | – | –
O=C(/C=C/c1ccc(OCc2ccccc2)c(I)c1)c1ccccc1O | 100% | 78% | 81% | – | – | – | –
O=C(/C=C/C=C/c1ccccc1)c1ccccc1O | – | 100% | 84% | – | – | – | –
O=c1cc(-c2ccc(Br)cc2)oc2ccccc12 | 100% | 94% | 73% | – | 4.32 | – | –
O=C(/C=C/c1ccc([N+](=O)[O-])cc1)c1ccccc1O | 94% | 34% | 43% | – | – | – | –
COc1ccc(/C=C/C(=O)c2ccccc2O)cc1OC | 70% | 2% | 1% | – | – | 4.05 | 4.02
O=C1CC(c2ccc3c(c2)OCO3)Oc2ccccc21 (configuration not stated) | 100% | 100% | 100% | – | – | – | –
O=C(/C=C/c1ccccc1Br)c1ccc(OCc2ccccc2)cc1O | 80% | 65% | 74% | – | – | – | –
O=C1CC(c2ccc(Br)cc2)Oc2ccccc21 (configuration not stated) | 61% | 16% | 26% | – | – | – | –
O=C(/C=C/c1ccccc1[N+](=O)[O-])c1ccccc1O | 100% | 100% | 100% | – | – | – | –
CCCCCCCCCOc1ccc(/C=C/C(=O)c2ccccc2O)cc1 | 98% | 77% | 86% | – | – | – | –
COc1cc(O)c(C(=O)/C=C/c2ccccc2Br)c(OC)c1 | 87% | 53% | 82% | – | – | – | –
O=C(/C=C/c1ccccc1Br)c1ccccc1O | 0% | 3% | 100% | – | – | – | –
COc1ccc(/C=C/C(=O)c2ccccc2O)cc1OCc1ccccc1 | 100% | 100% | 100% | – | – | – | –
O=C(/C=C/c1ccco1)c1ccccc1O | 40% | 48% | 60% | – | – | – | –
O=C1CC(c2ccccc2Br)Oc2ccccc21 (configuration not stated) | 44% | 54% | 12% | – | – | – | –
O=C(/C=C/c1ccc(Br)cc1)c1ccccc1O | 71% | 60% | 43% | – | 4.47 | – | –
COc1ccc(-c2cc(=O)c3ccccc3o2)cc1 [4'-METHOXYFLAVONE] | 100% | 82% | 100% | – | – | – | –
O=C(/C=C/c1ccc(Cl)cc1)c1ccccc1 [4-CHLORO CHALCONE] | 9% | 2% | 56% | – | – | – | –
O=C1CC(c2ccccc2)Oc2ccccc21 (configuration not stated) [FLAVANONE] | 69% | 79% | 54% | – | – | – | –
COc1ccc(/C=C/C(=O)c2c(O)cc(OC)cc2OC)cc1 [FLAVOKAWAIN A] | – | 71% | 60% | – | – | – | –
O=c1cc(-c2ccccc2)oc2ccccc12 [FLAVONE] | 90% | 87% | 57% | – | – | – | –
